From PubChem BioAssay
LAP4-GFP MLPCN – yeast TOR pathway LAP4-GFP modulation; S. cerevisiae LAP4-GFP multiplex, flow cytometry GFP, 3 h; median GFP as percent of DMSO wells; GFP response vs DMSO, % at 10 µM; 320,000 compounds, 0.34% hits; AID 2023;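 active = GFP response vs DMSO above a set limit, about the screen mean plus 3 SD, cut at about 150% in these data; inconclusive = under 70 cell events counted for the yeast strain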
T cell HTS – modulates CD8 T cell binding to vesicles; 2C CD8+ T cell-vesicle binding, flow cytometry; stronger effect = lower value; response (vesicle binding), % at 7 µM; 330,000 compounds, 0.068% hits;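 active = response, share of CD8 T cells binding vesicles, and their 90th percentile fluorescence all below set limits, cut at about 80% in these data, passing the limit was not always enough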;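 note: values below 100% mean blocked vesicle binding to the CD8+ T cells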
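Test system: purified 2C TCR transgenic mouse naive CD8+ T cells. Probe or stimulus: QL9-peptide-loaded Drosophila micro-vesicles bearing Ld, ICAM-1 and B7-1. Incubation: binding step 1.5 h, 37 °C, antibody labelling 20 min, ice. Measured by: flow cytometry of vesicle-bound cells.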
CIT2 TOR yeast – modulators of TOR pathway CIT2-GFP in S. cerevisiae. S. cerevisiae CIT2-GFP strain, flow cytometry, 3 h; 100 means same as DMSO wells. GFP response vs DMSO, % at 10 µM. 320,000 compounds, 0.065% hits;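 active = GFP response relative to DMSO above a set limit, near the screen mean plus 3 SD, cut at about 150% in these data; inconclusive = Fewer than 70 cells measured for a yeast strain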;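 note: ratio of well median GFP fluorescence to mean of DMSO wells on the plate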
MEP2-GFP yeast – yeast TOR pathway MEP2-GFP modulation; S. cerevisiae MEP2-GFP strain, flow cytometry GFP, 3 h; 100% = DMSO control level; GFP response vs DMSO, % at 10 µM; 330,000 compounds, 0.51% hits; AID 2016;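 active = GFP response versus DMSO above a set limit, roughly screen mean plus 3 SD, cut at about 180% in these data; inconclusive = fewer than 70 cells counted for a yeast strain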;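 note: median GFP fluorescence of the barcode-gated MEP2-GFP cells per well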
RPL19A-GFP yeast – modulators of TOR pathway RPL19A-GFP in S. cerevisiae; S. cerevisiae RPL19A-GFP strain, flow cytometry, 3 h; stronger effect = lower value; percent response vs DMSO, % at 10 µM; 330,000 compounds, 0.3% hits; AID 2025;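 active = percent response vs DMSO below 50%; inconclusive = fewer than 70 events counted for the yeast strain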;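 note: median channel GFP fluorescence of the barcoded RPL19A-GFP strain; ratio of sample median GFP to plate DMSO average so 100% = DMSO; lower means less RPL19A-GFP as with rapamycin TOR inhibition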
AGP1 TOR yeast – yeast TOR pathway AGP1-GFP modulation. S. cerevisiae AGP1-GFP multiplex flow cytometry, 3 h; GFP as percent of DMSO wells. GFP response vs DMSO, % at 10 µM. 320,000 compounds, 0.02% hits. AID 2066;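 active = GFP response relative to DMSO above a set limit, near screen average plus 3 SD, cut at about 150% in these data; inconclusive = fewer than 70 cells counted for the yeast strain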;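 note: median GFP channel fluorescence of the gated AGP1 strain per well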
An asterisk follows results filed as active; i = inactive; ? = inconclusive; · = no result shown; [ ] = remark or other dose. Sampled rows, rich in hits. Any-hit rate of the full collection: about 0.96%.

SMILES | LAP4-GFP MLPCN | T cell HTS | CIT2 TOR yeast | MEP2-GFP yeast | RPL19A-GFP yeast | AGP1 TOR yeast
CC(NCc1ccccc1Cl)C(=O)Nc1ccc(S(=O)(=O)N2CCCC2)cc1 (configuration not stated) | 108 | 0.0* | 88 | 130 | 106 | 104
CSc1ncc2c(n1)-c1cc(C)ccc1SC2 | 86 | 496 | 111 | 104 | 102 | 102
Cc1ccc(COC(=O)c2ccc3ccccc3n2)cc1 | 106 | 192 | 85 | 96 | 102 | 93
CCC(C)NC(=O)Nc1ccc2c(c1)N(C)C(=O)c1ccccc1S2 (configuration not stated) | 91 | 196 | ? | 188*[may fluoresce violet] | 61 | ?
CC(/C=C/C(=O)c1ccc(C)cc1)=C\c1ccccc1 | 92 | 151 | 98 | 91 | 94 | 100
CSc1ccc(C#N)cc1NC(=O)c1cccnc1Cl | 98 | 311 | ? | 336*[may fluoresce violet] | 45*[may fluoresce violet] | ?
CC1(C)SC[C@H](C(=O)Nc2cccc(Cl)c2)N1C=O | 109 | 52* | 109 | 103 | 101 | 106
O=C1/C(=C\c2ccccn2)SC(=S)N1Nc1ncc(C(F)(F)F)cc1Cl | 152* | 357 | 104 | 99 | 100 | 91
CC(=O)Nc1ccc(NC(=O)CCCn2cnc3ccccc3c2=O)cc1 | 84 | 205 | ? | 242*[may fluoresce violet] | 96 | 16
CC/C(=N\NC(=O)Cc1ccc(Br)cc1)c1cccs1 | 80 | 344 | 82 | 110 | 124 | 88
COC(=O)Nc1ccc(S(=O)(=O)N2CCN(C)CC2)cc1 | 100 | 392 | 104 | 110 | 102 | 108
COc1ccc(NC(=O)C2C3C=CC(C3)C2C(=O)NCc2ccco2)c(OC)c1 (configuration not stated) | 95 | 243 | 102 | 195* | 63 | 27
COC(=O)Cc1ccc(OCc2ccc(Cl)nc2)cc1 | 163* | 422 | 57 | 74 | 75 | 76
CCc1ccc(/C=C2/SC(=S)N(CCC(=O)NCCCN3CCOCC3)C2=O)cc1 | 73 | 305 | 96 | 87 | 103 | 96
O=C(Nc1ccc(F)cc1)C1CCCN(c2cnccn2)C1 (configuration not stated) | 152* | i | 109 | 104 | 93 | 113
COc1ccc(-n2nc3c(N4CCC(C(=O)N5CCC(C)CC5)CC4)nnc(C)c3c2C)cc1 | 69 | 250 | ? | 258*[may fluoresce violet] | 51 | ?
CCN(c1ccccc1)S(=O)(=O)c1csc(C(N)=O)c1 | 98 | 274 | 101 | 115 | 100 | 100
OC(COc1ccc(CNCc2cccnc2)cc1)CN1CCc2ccccc2C1 (configuration not stated) | 94 | 218 | 106 | 109 | 104 | 102
N=c1c(C(=O)NC2CCCC2)cc2c(=O)n3ccccc3nc2n1CC1CCCO1 (configuration not stated) | 82 | 214 | ? | 202*[may fluoresce red and violet] | ? | ?
COc1ccccc1N1N=C(c2ccc([N+](=O)[O-])cc2)CC1c1ccccc1 (configuration not stated) | 103 | i | 93 | 122 | 103 | 75
COc1ccc2c(c1)cc(C(=O)N[C@@H](Cc1ccccc1)C(=O)N[C@@H](C)C(=O)O)n2C | 103 | 79 | 121 | 113 | 105 | 112
CN(c1ccccc1)c1nc(N)c([N+](=O)[O-])c(Nc2cccc(F)c2)n1 | 98 | 200 | 102 | 112 | 105 | 102
CCOC(=O)c1cc2ccc(OC(=O)c3ccco3)cc2oc1=O | 104 | · | ? | 198*[may fluoresce violet] | 50*[may fluoresce violet] | ?
CCCc1cc(=O)oc2cc(C)cc(OCC(=O)Nc3ccc(CN4CCOCC4)cc3)c12 | 61 | 294 | ? | 271*[may fluoresce violet] | 28*[may fluoresce violet] | ?
CCc1ccc(NC(=O)CCCNC(=O)Cn2cnc3sc(C)c(C)c3c2=O)cc1 | 93 | 314 | 101 | 95 | 103 | 103
SMILES | LAP4-GFP MLPCN | T cell HTS | CIT2 TOR yeast | MEP2-GFP yeast | RPL19A-GFP yeast | AGP1 TOR yeast
CCC(c1nnnn1CCOC)N1CCN(Cc2ccccc2OC)CC1 (configuration not stated) | 84 | 486 | ? | 260*[may fluoresce violet] | · | ?
CCN(CC)c1ccc2cc(C(N)=O)c(=O)oc2c1 | 121 | 241 | 83 | 107 | 96 | 93
CCOCCCNC(=O)CN1CCN(Cc2ccc(Cl)cc2)C1=O | 105 | i | 99 | 102 | 98 | 102
CCOC(=O)N1CCN(C(=O)c2cc3c(-c4cccc(OC)c4)nn(C)c3s2)CC1 | 100 | 270 | 92 | 103 | 95 | 98
COc1ccc(C(C)=O)cc1COC(=O)c1ccc2c(c1)OCO2 | 99 | 375 | 91 | 102 | 98 | 97
CCc1cc(=O)oc2c(CN3CCN(C)CC3)c(O)c(Cl)cc12 | 84 | 381 | ? | 302*[may fluoresce violet] | 44*[may fluoresce violet] | ?
O=C(CCC(=O)N/N=C/c1cc(Cl)cc(Cl)c1O)NCc1ccccc1 | 100 | 124 | ? | 364*[may fluoresce violet] | 75 | 22
CCCCNC(=O)c1cc2c(=O)n3cccc(C)c3nc2n(Cc2ccncc2)c1=N | 98 | 87 | 106 | 132 | 35* | 93
CC(=O)Nc1sc(C)c(C)c1C(=O)OCC(=O)Nc1cccc(C)c1 | 93 | 444 | 86 | 92 | 93 | 93
O=C(COC(=O)COc1ccc2c(c1)CCC2)Nc1ccccc1C(F)(F)F | 93 | 432 | 85 | 93 | 92 | 93
CCCCOc1ccc(C(=O)NCC(=O)NCCCn2nc(C)cc2C)cc1 | 93 | 410 | 83 | 89 | 94 | 98
N=c1c(C(=O)NC2CCCCC2)cc2c(=O)n3ccccc3nc2n1CC1CCCO1 (configuration not stated) | ? | 182 | ? | ? | 44*[may fluoresce violet] | ?
COC(=O)c1ccc(CSc2nc3scc(-c4cccs4)c3c(=O)[nH]2)o1 | 104 | 214 | ? | 178*[may fluoresce violet] | 39*[may fluoresce violet] | ?
O=C(/C=C/c1ccc(F)cc1)c1cc(Br)ccc1O | 102 | 81 | 117 | 109 | 106 | 110
Cc1nn2c(NCc3ccccn3)cc(C(C)C)nc2c1-c1ccccc1 | 127 | 289 | 64 | 96 | 94 | 70
Cc1cccc(N2C(=O)C3C4C=CC(C4)C3C2=O)c1 (configuration not stated) | 93 | 480 | ? | 238*[may fluoresce violet] | 48*[may fluoresce violet] | ?
COc1ccc(CN2C(=O)c3cccnc3C2=O)cc1S(=O)(=O)N1CCOc2ccccc21 | 110 | 306 | ? | 334*[may fluoresce violet] | 45*[may fluoresce violet] | ?
